From ChEMBL document CHEMBL3808334, “Synthesis and in vitro evaluation of novel triazine analogues as anticancer agents and their interaction studies with bovine serum albumin” (Eur J Med Chem, 2016)

How the values were obtained:
Assay type in all cases: functional
[1] = Growth inhibition of human SW620 cells assessed as cell growth at 10^-5 M incubated for 48 hrs by sulforhodamine B assay; conditions: SW-620, 48 h, read-out: Activity
[2] = Growth inhibition of human HL-60(TB) cells assessed as cell growth at 10 uM incubated for 48 hrs by sulforhodamine B assay; conditions: HL-60, 48 h, read-out: Activity
[3] = Growth inhibition of human Caki1 cells incubated for 48 hrs by sulforhodamine B assay; conditions: CAKI-1, 48 h
Summary of the method: (§1)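 Cells seeded at 5,000–40,000/well according to doubling time and preincubated 24 h at 37 °C, 5% CO2. Time-zero plates were TCA-fixed. DMSO concentrate was diluted in medium with 50 µg/ml gentamicin to give five concentrations (10-fold or ½ log steps), then exposed 48 h. Cells were TCA-fixed, stained with 0.4% SRB and read at 515 nm. Percent growth was taken against time-zero and control; GI50, TGI and LC50 derived.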

[4] = Growth inhibition of human SF268 cells assessed as cell growth at 10^-8 M incubated for 48 hrs by sulforhodamine B assay; conditions: SF-268, 48 h, read-out: Activity
U-251 = test: Growth inhibition of human U251 cells assessed as cell growth at 10 uM incubated for 48 hrs by sulforhodamine B assay; conditions: U-251, 48 h, read-out: Activity
[5] = Growth inhibition of human HOP92 cells assessed as cell growth at 10^-8 M incubated for 48 hrs by sulforhodamine B assay; conditions: HOP-92, 48 h, read-out: Activity
[6] = Growth inhibition of human UACC62 cells assessed as cell growth at 10^-6 M incubated for 48 hrs by sulforhodamine B assay; conditions: UACC-62, 48 h, read-out: Activity
[7] = Growth inhibition of human OVCAR8 cells assessed as cell growth at 10^-5 M incubated for 48 hrs by sulforhodamine B assay; conditions: OVCAR-8, 48 h, read-out: Activity
MDA-MB-468 = test: Growth inhibition of human MDA-MB-468 cells assessed as cell growth at 10^-7 M incubated for 48 hrs by sulforhodamine B assay; conditions: MDA-MB-468, 48 h, read-out: Activity
SK-MEL-2 = test: Growth inhibition of human SK-MEL-2 cells assessed as cell growth at 10^-7 M incubated for 48 hrs by sulforhodamine B assay; conditions: SK-MEL-2, 48 h, read-out: Activity
[8] = Growth inhibition of human TK10 cells assessed as cell growth at 10 uM incubated for 48 hrs by sulforhodamine B assay; conditions: TK-10, 48 h, read-out: Activity
[9] = Growth inhibition of human HOP62 cells assessed as cell growth at 10^-8 M incubated for 48 hrs by sulforhodamine B assay; conditions: HOP-62, 48 h, read-out: Activity
EKVX = test: Growth inhibition of human EKVX cells assessed as cell growth at 10 uM incubated for 48 hrs by sulforhodamine B assay; conditions: read-out: Activity
Summary of the method: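 Primary screen at one dose (10 µM) across 60 human cancer cell lines. Readout was growth percent relative to untreated control and time-zero.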

KM12 = test: Growth inhibition of human KM12 cells assessed as cell growth at 10^-8 M incubated for 48 hrs by sulforhodamine B assay; conditions: KM12, 48 h, read-out: Activity
[10] = Growth inhibition of human PC3 cells assessed as cell growth at 10^-5 M incubated for 48 hrs by sulforhodamine B assay; conditions: PC-3, 48 h, read-out: Activity
SK-MEL-5 = test: Growth inhibition of human SK-MEL-5 cells assessed as cell growth at 10^-5 M incubated for 48 hrs by sulforhodamine B assay; conditions: SK-MEL-5, 48 h, read-out: Activity
[11] = Growth inhibition of human UACC62 cells assessed as cell growth at 10^-8 M incubated for 48 hrs by sulforhodamine B assay; conditions: UACC-62, 48 h, read-out: Activity
[12] = Growth inhibition of human HL-60(TB) cells assessed as cell growth at 10^-6 M incubated for 48 hrs by sulforhodamine B assay; conditions: HL-60, 48 h, read-out: Activity
Summary of the method: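 Cells plated at 5,000–40,000/well according to doubling time and preincubated 24 h at 37 °C, 5% CO₂, with time-zero plates TCA-fixed. Drugs were kept as DMSO concentrates at 400× the top concentration and diluted in medium with 50 µg/ml gentamicin. Five 10-fold or ½-log dilutions were run for 48 h, followed by SRB staining and A515. Percent growth = (Ti−Tz)/(C−Tz)×100, or (Ti−Tz)/Tz×100 when Ti<Tz.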

[13] = Growth inhibition of human SNB75 cells incubated for 48 hrs by sulforhodamine B assay; conditions: SNB-75, 48 h
Summary of the method: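 Cells were plated at 5,000–40,000 per well according to doubling time and preincubated 24 h at 37 °C in 5% CO2; time-zero plates were then TCA-fixed. Five concentrations (10-fold or ½-log dilutions, DMSO stock) were incubated 48 h. Cells were TCA-fixed, stained with 0.4% SRB and read at 515 nm. GI50 was taken where [(Ti−Tz)/(C−Tz)]×100 = 50.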

M14 = test: Growth inhibition of human M14 cells assessed as cell growth at 10^-6 M incubated for 48 hrs by sulforhodamine B assay; conditions: M14, 48 h, read-out: Activity
[14] = Growth inhibition of human SF295 cells assessed as cell growth at 10^-5 M incubated for 48 hrs by sulforhodamine B assay; conditions: SF-295, 48 h, read-out: Activity
[15] = Growth inhibition of human breast cancer cells incubated for 48 hrs by sulforhodamine B assay; conditions: Cancer cell lines; for CC50: read-out: LC50 (the source's name)
[16] = Growth inhibition of human DU145 cells incubated for 48 hrs by sulforhodamine B assay; conditions: DU-145, 48 h; for CC50: read-out: pLC50 (the source's name) (converted); summary of the method: as §1
MCF7 = test: Growth inhibition of human MCF7 cells assessed as cell growth at 10^-6 M incubated for 48 hrs by sulforhodamine B assay; conditions: MCF7, 48 h, read-out: Activity
ACHN = test: Growth inhibition of human ACHN cells assessed as cell growth at 10^-7 M incubated for 48 hrs by sulforhodamine B assay; conditions: read-out: Activity
Summary of the method: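 Five-dose assay: five concentrations from 10-fold or ½-log serial dilutions. Cells are plated at 5,000–40,000 per well according to doubling time, grown 24 h, then exposed 48 h at 37 °C, 5% CO₂. Fixed with cold 50% TCA (final addition) for 60 min at 4 °C and stained with 0.4% SRB in 1% acetic acid. Bound dye is solubilized in 10 mM Tris base and read at 515 nm. GI₅₀ is where [(Ti−Tz)/(C−Tz)]×100 = 50, with a time-zero plate as Tz.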

[17] = read-out: pLC50 (the source's name) (converted)

Row | SMILES | growth at 10 µM [1] | growth at 10 µM [2] | GI50 ([3]; read-out: GI50) | TGI ([3]; read-out: TGI) | GI50 ([3]; read-out: pGI50 (converted)) | TGI ([3]; read-out: pTGI (converted)) | growth at 0.01 µM [4] | growth at 10 µM (U-251) | growth at 0.01 µM [5] | growth at 1 µM [6] | growth at 10 µM [7] | growth at 0.1 µM (MDA-MB-468) | growth at 0.1 µM (SK-MEL-2) | growth at 10 µM [8] | growth at 0.01 µM [9] | growth at 10 µM (EKVX) | growth at 0.01 µM (KM12) | growth at 10 µM [10] | growth at 10 µM (SK-MEL-5) | growth at 0.01 µM [11] | further results
1 | Clc1ccc(-c2nc(Nc3ccc(-c4nc5ccccc5[nH]4)cc3)nc(N3CCOCC3)n2)cc1 | -79% | -81.4% | 1.41 µM | 2.72 µM | 1.41 µM | 2.69 µM | 98% | -93% | 90% | -53% | -79% | 112% | 92% | -94.4% | 91% | -91.3% | 98% | -89% | -94% | 94% | LC50 [3]: 5.23 µM; CC50 [3, 17]: 5.25 µM; growth at 1 µM [12]: -29%; GI50 ([13]; read-out: GI50): 1.75 µM; TGI ([13]; read-out: TGI): 3.25 µM; GI50 ([13]; read-out: pGI50 (converted)): 1.74 µM; TGI ([13]; read-out: pTGI (converted)): 3.24 µM; growth at 1 µM (M14): 18%; growth at 10 µM [14]: -85%; GI50 [15]: 0.62 µM; TGI [15]: 1.86 µM; CC50 [15]: > 100 µM; LC50 (50% net cell kill) [16]: 4.33 µM; GI50 ([16]; read-out: GI50): 0.452 µM; TGI ([16]; read-out: TGI): 1.64 µM; GI50 ([16]; read-out: pGI50 (converted)): 0.447 µM; CC50 [16]: 4.37 µM; TGI ([16]; read-out: pTGI (converted)): 1.66 µM; growth at 1 µM (MCF7): -39%; growth at 0.1 µM (ACHN): 99%
2 | c1ccc2[nH]c(-c3ccc(Nc4nc(N5CCCCC5)nc(N5CCOCC5)n4)cc3)nc2c1 | -29% | -22.7% | 1.81 µM | 4.08 µM | 1.82 µM | 4.07 µM | 96% | 8.02% | 92% | 92% | 9% | 100% | 102% | 58.8% | 96% | 27.7% | 101% | -4% | -90% | 96% | growth at 1 µM [12]: 100%; GI50 ([13]; read-out: GI50): 2.1 µM; CC50 ([13]; read-out: LC50 (the source's name)): > 100 µM; TGI ([13]; read-out: TGI): 16.9 µM; GI50 ([13]; read-out: pGI50 (converted)): 2.09 µM; CC50 [13, 17]: > 100 µM; TGI ([13]; read-out: pTGI (converted)): 17 µM; growth at 1 µM (M14): 93%; growth at 10 µM [14]: -43%; GI50 [15]: 2.36 µM; TGI [15]: 6.72 µM; CC50 [15]: 92.7 µM; LC50 (50% net cell kill) [16]: > 100 µM; GI50 ([16]; read-out: GI50): 4.28 µM; TGI ([16]; read-out: TGI): > 100 µM; GI50 ([16]; read-out: pGI50 (converted)): 4.27 µM; CC50 [16]: > 100 µM; TGI ([16]; read-out: pTGI (converted)): > 100 µM; growth at 1 µM (MCF7): 87%; growth at 0.1 µM (ACHN): 95%
